# Source: PubChem (The Scripps Research Institute Molecular Screening Center)
# TAAR1 antagonist: antagonists of human TAAR1 | Q96RJ0 | CHO RD-HGA16 TAAR1, Fluo-8 calcium fluorescence, antagonist | inhibition, % at 3 µM | hit rate 1.5% among 360,000 | AID 624466;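 active = inhibition above a per-plate cutoff, the mean inhibition of test compounds on that plate plus 3 SD, cut at about 49% in these data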;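 also: 0% = DMSO plus EC80 beta-PEA response and 100% = DMSO alone without agonist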
# Target sequence (Q96RJ0 whole entry, looked up): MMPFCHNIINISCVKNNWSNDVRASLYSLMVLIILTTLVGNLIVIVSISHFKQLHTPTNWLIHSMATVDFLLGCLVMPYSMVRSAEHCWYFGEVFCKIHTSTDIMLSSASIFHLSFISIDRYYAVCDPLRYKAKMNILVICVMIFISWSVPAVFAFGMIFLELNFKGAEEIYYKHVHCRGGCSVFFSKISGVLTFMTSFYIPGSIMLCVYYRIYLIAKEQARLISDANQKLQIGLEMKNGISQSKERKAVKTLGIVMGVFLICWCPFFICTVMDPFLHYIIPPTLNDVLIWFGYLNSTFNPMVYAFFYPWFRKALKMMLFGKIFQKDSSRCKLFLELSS
#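 Test system: CHO RD-HGA16 cells bearing hTAAR1 | Reagent: β-PEA, EC80 | Compound dosing: 3 µM, single point | Schedule: Dye loading 75 min at 37 °C, then 30 min room temperature | Signal: Calcium fluorescence with Fluo-8 | Evaluation: Percent inhibition of PEA-evoked calcium signal, max/basal emission ratio | Control set: DMSO-only wells and EC80 β-PEA-stimulated wells | Repeats: Singlicate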
# TAAR1 ag: human TAAR1 agonism; Q96RJ0; CHO RD-HGA16 TAAR1, Fluo-8 calcium fluorescence; vehicle wells 0%, saturating PEA agonist 100%; activation, % at 3 µM; hit rate 0.99% among 360,000;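 active = activation above the mean activation of all test compounds in the run plus 3 SD, cut at about 38% in these data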
#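 Test system: RD-HGA16 (CHO) cells co-expressing Gα16 and hTAAR1 | Doses: Single dose, 3 µM | Schedule: 17-24 h seeding, 75 min 37 °C dye, 30 min RT | Evaluation: % activation from peak over basal fluorescence ratio, DMSO-to-PEA scaled | Technique: Kinetic Fluo-8 calcium fluorescence | Benchmarks: Low control DMSO, high control PEA (EC100)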
# OXTR potentiate: human OXTR potentiation. activation, % at 3 µM. CHO-OTR cells, Fluo-8 calcium fluorescence, potentiator mode; 0% = oxytocin EC15, 100% = EC100. P30559. hit rate 0.061% among 320,000;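 active = activation above that plate's cutoff, the mean activation of tested compounds plus 3 SD, cut at about 6.6% in these data, passing the limit was not always enough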;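 also: 100% uses oxytocin at 75 nM as the full agonist control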
#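 Measured by – Fluo-8 calcium dye fluorescence · Test system – human OTR in CHO cells · Dosing – one concentration, 3.0 µM compound · Controls – EC15 oxytocin alone as 0%, 75 nM oxytocin as 100% · Evaluation – normalized max/min fluorescence ratio, % activation · Timing – 6 min pre-incubation, 100 s read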
# OXTR ag: agonists of human oxytocin receptor. P30559. CHO-OTR cells, Fluo-8 calcium fluorescence; normalized: DMSO 0%, oxytocin 100%. hit rate 0.32% among 320,000. AID 2435. activation, % at 3 µM;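 active = activation above the mean of all tested compounds plus 3 SD, cutoff set per screening run, cut at about 20% in these data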;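 also: peak over basal fluorescence ratio from a 100 s FLIPR kinetic read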
# V1aR counter: activates human V1a receptor in oxytocin agonist counter-screen; activation, % at 3 µM; CHO-V1R cells, Fluo-8 calcium fluorescence, agonist mode; 0% DMSO, 100% 3 nM vasopressin; hit rate 0.25% among 320,000; AID 2797;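 active = activation above the mean activation of all tested compounds plus 3 SD, per screening run, cut at about 20% in these data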;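 also: signal is peak over basal fluorescence ratio across a 100 second FLIPR read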
# Starred values were filed as active, the others as inactive; . = not tested or not shown. This is a sample that favours compounds with a hit; in the whole collection about 2.3% have one here.
SMILES,TAAR1 antagonist,TAAR1 ag,OXTR potentiate,OXTR ag,V1aR counter
Nc1cccc(-c2cn(-c3cc4cc(C#CC5(O)CCCCC5)ccc4oc3=O)nn2)c1,58*,30,-7,3,2
O=C(N/N=C/c1cccnc1)c1cc(-c2cccs2)nc2ccccc12,21,13,0,2,1
COc1ccccc1/C=C1/SC(=O)N(CCC(=O)Nc2ccc(S(=O)(=O)Nc3nccs3)cc2)C1=O,5,2,-15,3,0
COc1ccccc1C(C)NC(=O)CCC(=O)N1CCN(S(=O)(=O)c2ccc(Cl)cc2)CC1 (centres undefined),5,2,.,.,.
COc1ccc(-c2csc(NC(=O)CN3C(=O)C4CC=CCC4C3=O)n2)cc1OC (centres undefined),27,12,-11,4,4
C#Cc1cccc(Nc2nc(NC(C)C)nc3ccsc23)c1,35,2,.,.,.
Cn1ncc(Cl)c1C(=O)Nc1ccc(CN2CCCCC2)cc1,-4,1,0,1,2
COC(=O)[C@]12C[C@H](CC(=O)NCc3cccs3)C(=O)N(CCc3ccc(OC)c(OC)c3)C1=C[C@H](C(C)(C)C)O[C@@H]2C,-18,0,.,.,.
Cc1ccc2nc(N(CCCN(C)C)C(=O)c3ccc4c(c3)CCCC4)sc2c1,20,38*,-1,7,7
Cc1cccc(N2CCN(C(=O)C3CC(=O)N(c4ccc5c(c4)OCCO5)C3)CC2C)c1 (centres undefined),55*,17,-7,2,9
CCCCCCNC(=O)C(C#N)c1nc2ccccc2nc1N1CCCC1 (centres undefined),51*,4,-17,-1,-1
NCC(c1ccc(Cl)cc1Cl)c1c[nH]c2ccccc12 (centres undefined),46,45*,-19,15,4
COC(=O)[C@]12CCCCC=C1N(Cc1ccc3c(c1)OCO3)C(=O)[C@H](CC(=O)NCc1ccc(OC)c(OC)c1)C2,59*,14,.,.,.
Nc1nc(Cl)cc(NCCc2ccc(O)cc2)n1,-15,14,-11,3,5
Cc1nc2ccc(S(=O)(=O)Nc3cccc(-c4nc5cccnc5s4)c3C)cc2s1,59*,5,-6,7,9
CCc1cc(CNC(=O)c2cc(COc3ccc(C)nc3)on2)on1,-10,2,5,1,2
N#Cc1cccc(NC(=O)COC(=O)c2cccc(N3C(=O)c4ccccc4C3=O)c2)c1,60*,8,-10,2,3
Fc1ccc(-[n+]2nc(Nc3ccccc3)sc2-c2c3ccccc3cc3ccccc23)cc1,25,46*,-7,4,3
Cc1ccc(-c2ccc(CN3C(CC(C)C)C(=O)N(Cc4cn(CCC5OCCO5)nn4)CCS3(=O)=O)cc2)cc1 (centres undefined),55*,8,.,.,.
O=C(Cc1cccc(NC(=O)C2CCN(C(=O)C3CCCC3)CC2)c1)Nc1cccc(C(=O)N2CCOCC2)c1,4,0,.,.,.
CCc1ccc2c(COC(=O)C3CC(=O)N(CCc4ccccc4)C3)cc(=O)oc2c1 (centres undefined),2,2,.,.,.
S=C(NCc1ccco1)Nc1ccc(Oc2ccccc2)cc1,4,10,-19,3,8
COc1ccc(Cl)cc1C(=O)NNC(=S)NC(=O)c1cc(-c2ccc(Cl)cc2)nc2ccccc12,16,37*,-17,8,3
CCN(CC)S(=O)(=O)c1ccc(NC(=O)c2ccc(N(C)S(C)(=O)=O)cc2)cc1,-4,14,-20,12,10
COC(=O)c1sc2ncn(CC(=O)NCCc3ccc(OC)c(OC)c3)c(=O)c2c1C,-9,0,-8,0,1
SMILES,TAAR1 antagonist,TAAR1 ag,OXTR potentiate,OXTR ag,V1aR counter
NC(=S)N/N=C/c1ccc(-n2nncc2-c2ccc(Cl)cc2)cc1,.,.,-10,6,5
C#Cc1cccc(Nc2nc(NCc3ccccc3OC)nc3ccsc23)c1,52*,5,.,.,.
Cc1csc(NC(=O)NCC2CCCC(CNC(=O)Nc3nc(C)cs3)C2)n1 (centres undefined),9,0,-13,-1,1
CCCOc1ccc(-c2c(C(=O)N/N=C(\C)c3ccncc3)nnn2-c2nonc2N)cc1,-5,11,-5,0,1
Cc1cc(C)cc(N(CCC#N)C(=O)CSc2n[nH]c(N)n2)c1,-7,0,-13,0,4
Cc1ccc(CCNC(=O)c2nc(CS(=O)(=O)c3ccc(Cl)cc3)no2)cc1,57*,5,-12,6,8
O=C(Nc1cccc(C(=O)Nc2cccc(Br)c2)c1)c1ccccc1,62*,16,-20,9,10
O=C1NC[C@H](c2ccccc2)OC(=O)[C@H](Cc2ccc(F)cc2)CC/C=C/C[C@@H]1CC(=O)N(CCO)Cc1ccccc1,57*,18,-10,-1,2
COc1ccc(NC(=O)Nc2nnc(-c3ccncc3)s2)cc1,49*,17,-21,12,6
O=C1C=CC(=O)N1c1cccc(-c2ccccc2)c1,69*,15,-15,4,-1
O=C(NNc1c2ccccc2nc2ccccc12)c1ccccc1O,54*,10,-16,2,4
COc1cc(/C=C(/C#N)c2ccccc2)ccc1Oc1ccc([N+](=O)[O-])cn1,19,7,-3,2,1
Clc1ccc(-c2cc(C3CCNCC3)[nH]n2)cc1,18,4,1,1,2
COc1ccc2nc(-c3ccccc3)cc(C(=O)OCC(=O)N3CCCCC3)c2c1,56*,3,-2,-1,0
CCOC(=O)N1CCN(C2OC(=O)c3ccccc32)CC1 (centres undefined),-6,38*,-5,0,3
c1ccc(CN2CCCC3CC2c2ccccc23)cc1 (centres undefined),-7,0,.,.,.
O=Cc1c[nH]c2cccc(OCc3ccccc3)c12,49*,-2,.,.,.
CCOC(=O)c1[nH]c(C)c(C(=O)Nc2ccc(Cl)cc2)c1C,36,39*,-17,2,0
CC(C)n1ncc2c(C(=O)Nc3ccccc3SCC(N)=O)cc(C3CC3)nc21,49*,13,.,.,.
O=C(Nc1cccc(Cl)c1)c1ccc2ncsc2c1,-3,5,-9,0,3
O=C(COC(=O)c1ccc(Br)o1)Nc1ccc(Br)cc1,9,40*,-9,-1,-1
CC(C)[C@@H](C(=O)OCC(=O)Nc1ccc2c(c1)OCO2)N1C(=O)c2ccccc2C1=O,15,23,-12,4,2
COc1cccc(NC(=O)C2(C)CCN2C(=O)C2CCCCC2)c1 (centres undefined),-18,1,.,.,.
COCCOc1ccc(C(F)(F)F)cc1NC(=O)c1ccc(F)cc1,4,24,-8,-2,0
CCCCNS(=O)(=O)c1cccc(NC(=O)[C@H]2C[C@H](O)[C@@H](CO)O2)c1,-9,2,.,.,.
Cc1ccc(NC(=O)C[n+]2ccn(C3=C([O-])c4ccccc4C3=O)c2)cc1,11,43*,-4,-1,-1
